Rows were chosen to be rich in hits. Some 1.5% of all compounds tested hit in one or more screens of this group.
Cneo AK release – Cryptococcus neoformans cell lysis inducers, primary screen, AK release luminescence, single concentration; C. neoformans lysis, adenylate kinase release luminescence, 4 h; normalised: neutral wells 0, clomiphene wells 100; lysis activity, % at 15 µM; 360,000 compounds, 0.2% hits;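 active = mean lysis activity across replicates of at least 80%, whatever share of replicates individually reach that level; inactive = mean lysis activity below 80%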
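Material – Cryptococcus neoformans yeast cells · Quantity – 5 × 10^6 yeast cells/mL · Buffer or medium – YPD medium · Compound – single dose · Timing – 4 h static compound exposure, 37 °C, read 1 h post-reagent · Signal – adenylate kinase release luminescence · Read-out basis – lysis from increased AK signal · Benchmarks – Clomiphene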
Statin myotox sup – suppressors of statin myotoxicity in C2C12 myotubes, primary screen, cell-based, single point, plate reader; C2C12 myotubes + simvastatin, ATP luminescence, 48 h; scaled: DMSO 0, geranylgeraniol control 100; rescue of ATP level, % at 7.49 µM; 330,000 compounds, 0.78% hits; AID 602340, 2012;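 active = mean ATP rescue above about 67%, or every replicate alone reaching that limit, limit read from the data, passing the limit was not always enough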;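 also: myotubes were challenged with 10 µM simvastatin during compound exposure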
Mot1-301 SUMO – yeast Mot1-301 growth rescue at high temperature, primary screen, SUMOylation pathway inhibitor project, S. cerevisiae, ATP luminescence, 38.5C; S. cerevisiae Mot1-301 growth rescue; percent above DMSO median, 100 means doubled; growth rescue, % at 18.8 µM; 320,000 compounds, 1% hits;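 active = every valid replicate shows activation above 250% relative to neutral control wells; inactive = the rest, any valid replicate at or below 250%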;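 also: OY570 slx delta 5 strain wells were the positive control but not used for scaling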
An asterisk follows results filed as active; x = no result shown.

SMILES | Cneo AK release | Statin myotox sup | Mot1-301 SUMO
O=c1c2ccccc2c(=O)n(-c2ccccc2)n1-c1ccccc1 | -1 | 0 | x
Cc1ccc(S(=O)(=O)N2CCN(C(=O)C3Cc4ccccc4CN3C(=O)c3ccco3)CC2)cc1 (centres undefined) | 3 | 98* | 0
COCC#Cc1ccc2c(c1)O[C@H](CN(C)C(=O)c1ccccc1)[C@@H](C)CN([C@@H](C)CO)S2(=O)=O | 2 | -17 | x
COC(=O)c1ccc(NC(=O)CSc2n[nH]c(-c3ccncc3)n2)cc1 | 6 | 77* | 451
CC(C)C(NC(=O)/C=C/c1ccc(F)cc1)C(C)C | -1 | 6 | 288*
O=C(c1cccnc1)N1C[C@@H]2[C@H](c3ccccc31)[C@H](CO)N2C(=O)Nc1ccccc1 | -2 | 17 | x
COc1ccc(-c2noc(CCCOc3ccc(Cl)cc3Cl)n2)cc1 | 3 | 109* | 0
CO[C@@H]1CN(C)C(=O)c2ccc(NC(=O)C3CC3)cc2OC[C@H](C)N(Cc2ccncc2)C[C@@H]1C | -2 | 3 | x
O=C(NCCc1ccccc1)[C@@H]1[C@@H](CO)[C@@H]2Cn3c(cccc3=O)[C@H]1N2C(=O)C1CCC1 | 102* | -9 | x
O=C(C[C@@H]1C[C@H]2c3cc(NS(=O)(=O)c4ccccc4)ccc3O[C@H]2[C@H](CO)O1)NCC1CC1 | 1 | 3 | x
Cc1ccc(NC(=O)c2cccc(OCc3c(C)noc3C)c2)cc1 | -2 | 105* | 14
C[C@H]1CN([C@@H](C)CO)C(=O)Cc2cc(NC(=O)Nc3cccc4ccccc34)ccc2O[C@H]1CN(C)Cc1ccccc1 | -1 | -25 | x
CCCC(=O)Nc1ccc2c(c1)C(=O)N(C)[C@@H]1CC[C@@H](CC(=O)NCC3CCCCC3)O[C@H]1CO2 | -1 | 1 | x
C/C(=N/NS(=O)(=O)c1ccc(Br)cc1)c1ccc(NC(=O)c2ccc(C)o2)cc1 | 2 | 76* | 12
Cc1ccc2[nH]c(C(F)(F)F)cc(=O)c2c1 | x | -4 | 342*
Cc1cnc(C(=O)OCC(=O)Nc2ccc3c(c2)OCCO3)cn1 | 1 | 17 | -8
C[C@@H]1CCCCO[C@@H](CN(C)C(=O)Nc2cccc3ccccc23)[C@@H](C)CN([C@H](C)CO)C(=O)c2cc(NS(=O)(=O)c3ccccc3)ccc2O1 | 95* | x | x
COc1ccccc1Cn1c(C(C)C)nc2ccccc21 | 17 | x | 16
COc1cccc(/C=N/Nc2nc(-c3cccnc3)nc3ccccc23)c1 | x | x | 314*
CC(/C=C\c1ccccc1)=C/C(=O)O | x | x | -1
COc1ccc(C(=O)c2c[nH]c(C(=O)NCCCn3ccnc3)c2)cc1 | -1 | 7 | 9
O=C(CCN1CCCCC1)NCC[C@@H]1CC[C@H](NC(=O)C2CCOCC2)[C@H](CO)O1 | -7 | 2 | x
CC=Cc1ccc2n(c1=O)C[C@@H]1[C@@H](CO)[C@H](C(=O)N3CCOCC3)N(Cc3ccccc3OC)[C@H]21 (mixture of isomers) | -2 | -6 | x
CCCN(C)C[C@@H]1OCCCC[C@H](C)Oc2ccc(NC(=O)Nc3ccc(C(F)(F)F)cc3)cc2C(=O)N([C@@H](C)CO)C[C@@H]1C | -1 | x | x
O=C(CN1CCCCC1)Nc1ccc(C(F)(F)F)cc1Cl | -2 | 91* | -17
SMILES | Cneo AK release | Statin myotox sup | Mot1-301 SUMO
C[C@@H]1CCCCO[C@H](CN(C)CC2CC2)[C@H](C)CN([C@@H](C)CO)C(=O)c2cc(NC(=O)Cc3ccccc3)ccc2O1 | 0 | x | x
O=C(COc1ccc2c(-c3ccccc3)cc(=O)oc2c1)NCC1CCC(C(=O)O)CC1 (centres undefined) | -3 | -4 | 210
CN(C)CCNc1nc(S(=O)(=O)c2ccccc2)c(Cl)s1 | x | x | 355*
Cn1cnnc1SCC(=O)Nc1ccc(Br)cc1F | -3 | 71* | -7
CN1CCN(C(=O)/C=C/c2ccc(Cl)c(Cl)c2)CC1 | 0 | x | -9
C[C@@H]1CN([C@H](C)CO)S(=O)(=O)c2ccc(C#C[C@@H](C)O)cc2O[C@@H]1CN(C)Cc1ccncc1 | 83* | 0 | x
Cc1nnsc1NC(=O)OCc1ccc(C(F)(F)F)cc1 | -1 | 105* | -5
Cc1cccc(S(=O)(=O)N2CCCCN3[C@@H](CO)[C@H](c4ccc(C#CC5CC5)cc4)[C@@H]3C2)c1 | 2 | x | x
C[C@@H]1CN([C@@H](C)CO)S(=O)(=O)c2ccc(C#CC3CCCC3)cc2O[C@@H]1CN(C)C(=O)C1CC1 | 7 | -44 | x
C[C@@H]1CN([C@H](C)CO)S(=O)(=O)c2ccc(C#CC3CCCC3)cc2O[C@@H]1CN(C)Cc1cncnc1 | x | -25 | x
O=C(C[C@@H]1C=C[C@@H](NC(=O)Cc2ccccn2)[C@H](CO)O1)NCCCN1CCOCC1 | -1 | -2 | x
COc1ccc(S(=O)(=O)N[C@@H]2C=C[C@H](CC(=O)N3CCN(c4ccccc4)CC3)O[C@H]2CO)cc1 | -1 | -3 | x
O=C(Cc1ccccc1)N1CC[C@@H]2[C@H]1c1cc(-c3ccccc3)ccc1N[C@@H]2CO | 8 | 1 | x
CCOC(=O)CN1C(=O)S/C(=C/c2ccc(OC)c([N+](=O)[O-])c2)C1=O | 1 | 113* | 1
O=C(OCc1nnc(-c2ccccc2)o1)c1ccc(Br)o1 | -1 | 7 | -12
O=C1Nc2ccccc2/C1=C/c1ccccc1Cl | -8 | -5 | -8
COc1ccccc1NC(=O)NC1(C(=O)N2CCCCCC2)CCCCC1 | -1 | 106* | x
CCOC(=O)c1cc(NC(=O)Nc2ccccc2Cl)c(C)nc1C | x | x | 121
C[C@@H]1CCCCO[C@H](CN(C)Cc2ccc3c(c2)OCO3)[C@H](C)CN([C@@H](C)CO)C(=O)c2cc(NC(=O)Nc3ccc(F)cc3)ccc2O1 | -5 | -54 | x
C[C@@H]1CN([C@H](C)CO)C(=O)Cc2cc(NS(=O)(=O)c3cccs3)ccc2O[C@H]1CN(C)Cc1ccc(C(=O)O)cc1 | -2 | -8 | x
CC[C@H]1CN2CCc3cc(OC)c(OC)cc3C2C[C@@H]1C[C@H]1NCCc2cc(OC)c(OC)cc21 (some centres undefined) | 2 | 81* | x
Cc1ccc(/C=C2\SC(=S)N(CCCC(=O)Nc3ccccn3)C2=O)cc1 | x | x | -2
COCC(COCCCNC(=O)Nc1ccc(Br)cc1)OC (centres undefined) | 3 | 108* | 75
O=c1cc(C(F)(F)F)[nH]c2ccccc12 | x | 0 | -23
CCC1(c2ccccc2)NC(=O)N(CC(=O)N(C)CC(=O)Nc2c(C)cccc2C)C1=O (centres undefined) | -3 | 0 | 31
SMILES | Cneo AK release | Statin myotox sup | Mot1-301 SUMO
COc1cccc(-c2cn(CC[C@@H]3CC[C@H](NC(C)=O)[C@@H](CO)O3)nn2)c1 | 94* | -5 | x
C[C@]12CS(=O)(=O)C[C@H]1SC(=S)N2c1ccccc1 | x | -3 | -6
COc1cc(NC(=O)Cc2ccccc2)c(C(=O)O)cc1OC | x | x | 84
O=C(NC1CCCC1)[C@H]1[C@H](CO)[C@H]2Cn3c(ccc(C4=CCCC4)c3=O)[C@@H]1N2C(=O)c1ccccc1 | 0 | -4 | x
Cn1cc(/C=C/C(=O)c2ccccc2)c2ccccc21 | -13 | 7 | -17
COc1cccc(S(=O)(=O)Nc2ccc3c(c2)[C@H]2C[C@H](CC(=O)NCc4ccccc4F)O[C@@H](CO)[C@H]2O3)c1 | 95* | 4 | x
O=C(Nc1nc(-c2ccc(Br)cc2)cs1)c1cccnc1 | x | x | -13
Cn1cnnc1SCc1cccc(Br)c1 | -2 | 4 | 264*
c1ccc(COc2ccc(OCCN3CCCCC3)cc2)cc1 | 2 | x | 445*
O=C(CCC(=O)N1CCOc2ccccc21)NC1CCCCCC1 | 0 | 2 | -15
